Source: ChEMBL document CHEMBL1255434, “Heat stress cognate 70 host protein as a potential drug target against drug resistance in hepatitis B virus” (Antimicrob Agents Chemother, 2010)
Values after ≈ are worked out from the molar mass of the structure shown. Active and inactive are the calls of the source. No cut-off for these calls is given here.

Key:
[1] = Decrease in HscA70-mRNA expression in Hepatitis B virus infected in human HepG2(2.2.15) cells at 5.9 uM after 24-36 hrs by RT-PCR analysis; type: functional, cell-based
[2] = system: Hepatitis B virus; assay: Antiviral activity against Hepatitis B virus infected in human HepG2(2.2.15) cells assessed as decrease in intracellular viral DNA level at 5.9 uM after 72 hrs by RT-PCR analysis; type: functional, organism-based
Summary of the method: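 HepG2.2.15 cells were treated at 5.9, 23.6, 94.5 and 378 μM and 1.51 mM for 72 h. Intracellular HBV DNA was measured by real-time PCR, with Hsc70 mRNA by RT-PCR in parallel. Amounts were expressed relative to untreated cells, set as 1. Dot blot was used as confirmation. Means and SD.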

[3] = system: HepG2 2.2.15; assay: Reduction in Hsc70 mRNA half-life in Hepatitis B virus infected in human HepG2(2.2.15) cells at 1.51 mM after 24 hrs by RT-PCR analysis; type: functional; details: HepG2 2.2.15, 24 h
Summary of the method: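 HepG2.2.15 cells treated or not with 0.4 mg/ml (1.51 mM) for 24 h, then actinomycin D 5 μg/ml added to block transcription. RNA harvested at intervals; Hsc70 mRNA by real-time RT-PCR, normalized to GAPDH. Percent remaining plotted against time to estimate T1/2. Repeated twice.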

[4] = system: Hepatitis B virus; assay: Antiviral activity against lamivudine-resistant Hepatitis B virus infected in human Huh-7 cells assessed as suppression of viral replication at 1.51 mM after 24 hrs by RT-PCR analysis; type: functional; details: Huh-7, 24 h
Summary of the method: (§1)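 Huh-7 cells (10^5/well) were plated and incubated overnight. They were then transfected for 24 h with pcDNA3.1 carrying one HBV strain: Lamr (rtL180M+rtM204V), Advr (rtA181V+rtN236T) or Etvr (rtL180M+rtM204V+rtS202G). Medium was replaced with fresh medium containing 0.4 mg/ml (1.51 mM) for 24 h. Intracellular HBV DNA replicative intermediates were quantified by real-time PCR against untreated controls. Performed twice.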

[5] = system: HepG2; assay: Decrease in Hsc70- mRNA expression in human liver HepG2 cells at 0.23 to 0.94 mM after 24 hrs by RT-PCR analysis; type: functional, cell-based
Summary of the method: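 Hsc70 mRNA by one-step SYBR Green qRT-PCR after 24 h treatment at 0.0625 or 0.25 mg/ml (0.23 and 0.94 mM), relative to untreated cells. More than 5 experiments; means and SD.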

[6] = Cytotoxicity against human HepG2(2.2.15) cells assessed as cell growth at 1.51 mM after 36 hrs; type: cell-based; details: hepg2 2.2.15, 36 h, 1510 µM
Summary of the method: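 HepG2.2.15 cell growth followed during 36 h exposure to 0.4 mg/ml (1.51 mM), compared with untreated cells; experiment repeated twice.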

[7] = Decrease in Hsc70- mRNA expression in Hepatitis B virus infected in human HepG2(2.2.15) cells at 1.51 mM by RT-PCR analysis; type: functional, cell-based; details: TDE = time-dependent effect
[8] = Decrease in Hsc70-protein expression in Hepatitis B virus infected in human HepG2(2.2.15) cells at 1.51 mM after 24 hrs by Western blot analysis; type: functional, cell-based
Summary of the method: (§2)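 HepG2.2.15 cells treated 24 h at 0.4 mg/ml (1.51 mM). Western blot: RIPA lysates with PMSF and protease inhibitors, SDS-PAGE, PVDF, 5% milk/TBST block 1 h at 37°C, mouse anti-Hsc70 monoclonal, HRP secondary, ECL. Flow cytometry: rabbit anti-Hsc70 with Cy5-labelled anti-rabbit secondary. Five experiments per assay.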

[9] = Decrease in Hsc70-protein expression in Hepatitis B virus infected in human HepG2(2.2.15) cells at 1.51 mM after 24 hrs by flow-cytometric assay; type: functional, cell-based; summary of the method: as §2
[10] = Decrease in Hsc70- mRNA expression in Hepatitis B virus infected in human HepG2(2.2.15) cells at 1.51 mM after 72 hrs by RT-PCR analysis; type: functional, cell-based
Summary of the method: (§3)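 Dose-response in HepG2.2.15 cells: 5.9, 23.6, 94.5 and 378 μM and 1.51 mM for 72 h. Hsc70 mRNA by qRT-PCR and intracellular HBV DNA by real-time PCR, each expressed relative to untreated cells (=1). HBV DNA also checked by dot blot. EC50 from this curve.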

[11] = system: Hepatitis B virus; assay: Antiviral activity against Hepatitis B virus infected in human HepG2(2.2.15) cells assessed as decrease in intracellular viral DNA level at 1.51 mM after 36 hrs by RT-PCR analysis; type: functional; details: HepG2 2.2.15, 36 h
Summary of the method: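 HepG2.2.15 cells (HBV full-genome transfected HepG2) in MEM with 10% FBS, exposed to 0.4 mg/ml (1.51 mM) for 36 h. Intracellular DNA (genomic plus HBV) isolated and HBV DNA quantified by SYBR Green real-time PCR. Values were normalised to the untreated-cell mean, set as 1.0. Run 3 times; means and SD.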

[12] = system: Hepatitis B virus; assay: Antiviral activity against Hepatitis B virus infected in human HepG2(2.2.15) cells assessed as decrease in supernatant viral DNA level at 1.51 mM after 36 hrs by RT-PCR analysis; type: functional; design: scale not given: the % may be the effect or the level left
[13] = Decrease in Luc mRNA expression in human sHepG2(2.2.15) cells expressing pLuc-3'UTR […] by RT-PCR analysis; type: functional, cell-based; design: scale not given: the % may be the effect or the level left; details: HepG2 2.2.15
[14] = Decrease in Luc mRNA expression in human sHepG2(2.2.15) cells expressing pLuc-5'UTR after 24 hrs by RT-PCR analysis; type: functional, cell-based; details: HepG2 2.2.15
Summary of the method: (§4)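 HepG2.2.15 cells transfected 24 h with luciferase reporter pLuc (pcDNA3.0 backbone), pLuc-3′UTR or pLuc-5′UTR (Hsc70 UTR chimeras). Cells split into two dishes, incubated overnight, then given drug or dilution buffer. Total RNA taken 12 h later; Luc mRNA by real-time RT-PCR. Three experiments; means and SD.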

[15] = Decrease in wild type Luc mRNA expression in human HepG2(2.2.15) cells after 24 hrs by RT-PCR analysis; type: functional, cell-based; summary of the method: as §4
[16] = Decrease in HscA4-mRNA expression in Hepatitis B virus infected in human HepG2(2.2.15) cells at 1.51 mM after 24 hrs by RT-PCR analysis; type: functional, cell-based
Summary of the method: (§5)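 HepG2.2.15 cells at 0.4 mg/ml (1.51 mM). HspA4 and Hsp90 mRNA measured as host reference genes by one-step SYBR Green qRT-PCR, alongside Hsc70 mRNA and HBV DNA.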

[17] = Decrease in HscA90-mRNA expression in Hepatitis B virus infected in human HepG2(2.2.15) cells at 1.51 mM after 24 hrs by RT-PCR analysis; type: functional, cell-based; summary of the method: as §5
[18] = system: Hepatitis B virus; assay: Antiviral activity against Hepatitis B virus infected in human HepG2(2.2.15) cells assessed as decrease in intracellular viral DNA level at 113 uM after 72 hrs by RT-PCR analysis; type: functional, organism-based
Summary of the method: (§6)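 HepG2.2.15 cells (HBV genome-transfected, MEM + 10% FBS) treated 72 h with drug alone or in two-drug combination. Entecavir 0.6 μg/ml (2.16 μM), adefovir 3 μg/ml (5.9 μM), lamivudine 3 μg/ml (13 μM), oxymatrine 30 μg/ml (113 μM). Intracellular HBV DNA by SYBR Green real-time PCR, relative to untreated. Experiment repeated twice; means and SD, Student's t test.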

[19] = system: Hepatitis B virus; assay: Antiviral activity against Hepatitis B virus infected in human HepG2(2.2.15) cells assessed as decrease in intracellular viral DNA level at 113 uM after 72 hrs by RT-PCR analysis in presence of adefovir; type: functional, organism-based; summary of the method: as §6
[20] = system: Hepatitis B virus; assay: Antiviral activity against Hepatitis B virus infected in human HepG2(2.2.15) cells assessed as decrease in intracellular viral DNA level at 113 uM after 72 hrs by RT-PCR analysis in presence of entecavir; type: functional, organism-based; summary of the method: as §6
[21] = system: Hepatitis B virus; assay: Antiviral activity against Hepatitis B virus infected in human HepG2(2.2.15) cells assessed as reduction in viral DNA level at 23.6 uM to 1.51 mM after 72 hrs by RT-PCR analysis; type: functional; summary of the method: as §3
[22] = system: Hepatitis B virus; assay: Antiviral activity against Hepatitis B virus infected in human HepG2(2.2.15) cells assessed as reduction in viral DNA level by RT-PCR analysis; type: functional, organism-based
[23] = Cytotoxicity against human HepG2(2.2.15) cells assessed as cell killing by MTT assay; type: cell-based
Summary of the method: (§7)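 CC50 from MTT assay in HepG2.2.15 cells. Therapeutic ratio taken as CC50 over the anti-HBV EC50 from the 72 h dose-response measuring intracellular HBV DNA by real-time PCR.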

[24] = Therapeutic index, ratio of CC50 for human sHepG2(2.2.15) cells to IC50 for Hepatitis B virus; type: cell-based; details: HepG2 2.2.15 cells; summary of the method: as §7
[25] = system: Hepatitis B virus; assay: Antiviral activity against Hepatitis B virus infected in human HepG2(2.2.15) cells assessed as reduction in viral DNA replicative intermediates at 23.6 uM to 1.51 mM after 24 hrs by RT-PCR analysis; type: functional
[26] = system: Hepatitis B virus; assay: Antiviral activity against Hepatitis B virus infected in human HepG2(2.2.15) cells assessed as reduction in genomic viral DNA at 23.6 uM to 1.51 mM after 24 hrs by RT-PCR analysis; type: functional; design: scale not given: the % may be the effect or the level left
[27] = system: Hepatitis B virus; assay: Antiviral activity against Hepatitis B virus infected in human HepG2(2.2.15) cells assessed as reduction in viral DNA level at 1.51 mM for 12, 24 or 36 hrs by RT-PCR analysis; type: functional, organism-based
Summary of the method: (§8)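 HepG2.2.15 cells exposed to 0.4 mg/ml (1.51 mM) for 12, 24 or 36 h. Total RNA taken for HBV mRNA by one-step SYBR Green qRT-PCR; intracellular DNA isolated for HBV DNA by real-time PCR. Each value scaled to the mean of untreated cells set as 1.0. Three experiments; means and SD.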

[28] = system: Hepatitis B virus; assay: Antiviral activity against Hepatitis B virus infected in human HepG2(2.2.15) cells assessed as reduction in viral mRNA level at 1.51 mM for 12, 24 or 36 hrs by RT-PCR analysis; type: functional, organism-based; summary of the method: as §8
[29] = system: Hepatitis B virus; assay: Antiviral activity against adefovir-resistant Hepatitis B virus infected in human Huh-7 cells assessed as suppression of viral replication at 1.51 mM after 24 hrs by RT-PCR analysis; type: functional; details: Huh-7, 24 h; summary of the method: as §1
[30] = system: Hepatitis B virus; assay: Antiviral activity against entecavir-resistant Hepatitis B virus infected in human Huh-7 cells assessed as suppression of viral replication at 1.51 mM after 24 hrs by RT-PCR analysis; type: functional; details: Huh-7, 24 h; summary of the method: as §1
[31] = Half life in human blood; type: ADME, tissue-based
[32] = system: Hepatitis B virus; assay: Antiviral activity against drug-resistant chronic Hepatitis B virus infected patients assessed as reduction in viral DNA at 0.4 g/day, po for 12 months; type: functional
[33] = Cytotoxicity against human HepG2(2.2.15) cells assessed as cell survival at 113 uM continuous exposure measured after 7 months; details: hepg2 2.2.15, 5113.5 h
[34] = Cytotoxicity against human HepG2(2.2.15) cells assessed as cell survival at 113 uM continuous exposure measured after 2 months; details: hepg2 2.2.15, 1461 h
[35] = system: Hepatitis B virus; assay: Antiviral activity against Hepatitis B virus infected in human HepG2(2.2.15) cells assessed as reduction in viral DNA level at 113 uM continuous exposure measured after 2 months by RT-PCR analysis
[36] = system: Hepatitis B virus; assay: Antiviral activity against Hepatitis B virus infected in human HepG2(2.2.15) cells assessed as reduction in viral DNA level at 113 uM continuous exposure measured after 7 months by RT-PCR analysis

For Nc1ncnc2c1ncn2CCOCP(=O)(O)O, the Activity [1] was “inactive” and the Activity [2] was “Active”.
With O=C1CCC[C@@H]2[C@H]3CCC[N+]4([O-])CCC[C@@H](CN12)[C@@H]34 (stereo partly specified) [OXYMATRINE] the inhibition at 1510 µM [3] was 50%, the inhibition at 1510 µM [4] was 62% and the Activity [5] was “Active”. For the same compound, the Activity [6] was “Non-toxic”, the Activity [7] was “tde” and the Activity [8] was “Active”. The Activity [9] was “Active”, the Activity [10] was “inactive” and the inhibition at 1510 µM [11] was 62%. The Activity [12] was 60%, the Activity [13] was 50% and the Activity [14] was “inactive”. For the same compound, the Activity [15] was “inactive”, the Activity [16] was “inactive” and the Activity [17] was “inactive”. The Activity [18] was “Active”, the Activity [19] was “Active” and the Activity [20] was “Active”. For the same compound, the “inhibition (INH)” value [21] was 43%, the EC50 [22] was 31 µg/mL (≈ 117 µM) and the MTT [23] was 3.12 mg/mL. For the same compound, the selectivity ratio [24] was greater than 100, the “inhibition (INH)” value [25] was 75% and the Activity [26] was 54%. For the same compound, the Activity [27] was “Active”, the Activity [28] was “inactive” and the inhibition at 1510 µM [29] was 62%. For the same compound, the inhibition at 1510 µM [30] was 62%, the half-life [31] was 2.4 h and the log10cfu [32] was 1.5. The Activity [33] was “Non-toxic”, the Activity [34] was “Non-toxic” and the Activity [35] was “Active”. The Activity [36] was “Active”.
